pIC50: −log10 of the molar value.

One data set relates to PBMC. The data set can be described thus: Inhibition of LPS-stimulated TNFalpha release in human PBMC. The data set is classed as functional, cell-based. The essentials: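 PBMC were Ficoll-isolated from heparinized blood of healthy donors and plated at 2.5 × 10⁵ cells/well in RPMI 1640 with 5% FBS and penicillin–streptomycin. Cells were preincubated with compound for 1 h, then stimulated with LPS (20 ng/ml) for 16 h. Supernatant TNFα was measured by ELISA, and IC50 is the mean of ≥3 experiments.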

Data set [1] addresses T1, Inhibitor of nuclear factor kappa-B kinase subunit beta (Homo sapiens) (UniProt O14920).
T1 sequence (whole entry): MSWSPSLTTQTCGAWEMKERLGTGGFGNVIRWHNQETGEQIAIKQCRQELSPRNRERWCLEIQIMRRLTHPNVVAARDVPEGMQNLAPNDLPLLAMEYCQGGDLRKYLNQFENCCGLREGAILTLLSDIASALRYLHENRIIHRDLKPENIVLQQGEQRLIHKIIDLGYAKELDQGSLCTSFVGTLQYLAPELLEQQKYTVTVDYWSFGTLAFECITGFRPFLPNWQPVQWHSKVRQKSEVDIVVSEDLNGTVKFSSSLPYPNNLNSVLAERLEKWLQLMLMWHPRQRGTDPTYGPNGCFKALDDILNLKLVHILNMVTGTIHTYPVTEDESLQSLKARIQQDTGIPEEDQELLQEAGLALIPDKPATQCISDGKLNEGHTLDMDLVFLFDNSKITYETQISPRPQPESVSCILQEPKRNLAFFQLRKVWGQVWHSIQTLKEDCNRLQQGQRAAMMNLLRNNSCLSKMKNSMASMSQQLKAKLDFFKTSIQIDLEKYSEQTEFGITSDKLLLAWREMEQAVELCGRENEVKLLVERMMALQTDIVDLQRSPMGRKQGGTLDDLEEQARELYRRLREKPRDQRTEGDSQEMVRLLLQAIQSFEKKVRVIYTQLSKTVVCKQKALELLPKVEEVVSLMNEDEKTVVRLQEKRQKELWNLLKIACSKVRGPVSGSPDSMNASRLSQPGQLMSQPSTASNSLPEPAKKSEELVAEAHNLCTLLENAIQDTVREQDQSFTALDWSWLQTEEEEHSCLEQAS
The data set can be described thus: Binding affinity to human recombinant IKK2 assessed as half life.

Data set [2] deals with T2, Inhibitor of nuclear factor kappa-B kinase subunit beta (Homo sapiens, UniProt O14920).
T2 sequence (O14920 whole entry): T1 sequence (whole entry)
In words: Inhibition of human recombinant IKK2.

In data set [3] the target is T1, Inhibitor of nuclear factor kappa-B kinase subunit beta (Homo sapiens). The data set can be described thus: Binding affinity to human IKK2 in PBMC assessed as half life by cell-based assay. The essentials:
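Cryopreserved PBMC were thawed and plated, then exposed to compound for 1 h. Compound was removed by four spin-and-aspirate washes, and an unwashed plate served as control. Loss of inhibition after washout gave the cellular half-life.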

Data set [4] is described as follows: Half life in human liver microsomes.
The target of data set [5] is Voltage-gated inwardly rectifying potassium channel KCNH2 (Homo sapiens, UniProt Q12809). In words: Displacement of dofetilide from human ERG transfected in HEK293 cells by fluorescence polarization assay. The essentials:
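Competition binding used membranes from HEK-293 cells transfected with hERG. Test compound competed with Cy3B-tagged N-desmethyl dofetilide for channel binding, with fluorescence polarization read-out. Values are given as % of effect.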
For orientation: Fluorescence polarisation rises when a labelled molecule tumbles more slowly, as on binding a larger partner.

Sequence of Voltage-gated inwardly rectifying potassium channel KCNH2 (Q12809 whole entry): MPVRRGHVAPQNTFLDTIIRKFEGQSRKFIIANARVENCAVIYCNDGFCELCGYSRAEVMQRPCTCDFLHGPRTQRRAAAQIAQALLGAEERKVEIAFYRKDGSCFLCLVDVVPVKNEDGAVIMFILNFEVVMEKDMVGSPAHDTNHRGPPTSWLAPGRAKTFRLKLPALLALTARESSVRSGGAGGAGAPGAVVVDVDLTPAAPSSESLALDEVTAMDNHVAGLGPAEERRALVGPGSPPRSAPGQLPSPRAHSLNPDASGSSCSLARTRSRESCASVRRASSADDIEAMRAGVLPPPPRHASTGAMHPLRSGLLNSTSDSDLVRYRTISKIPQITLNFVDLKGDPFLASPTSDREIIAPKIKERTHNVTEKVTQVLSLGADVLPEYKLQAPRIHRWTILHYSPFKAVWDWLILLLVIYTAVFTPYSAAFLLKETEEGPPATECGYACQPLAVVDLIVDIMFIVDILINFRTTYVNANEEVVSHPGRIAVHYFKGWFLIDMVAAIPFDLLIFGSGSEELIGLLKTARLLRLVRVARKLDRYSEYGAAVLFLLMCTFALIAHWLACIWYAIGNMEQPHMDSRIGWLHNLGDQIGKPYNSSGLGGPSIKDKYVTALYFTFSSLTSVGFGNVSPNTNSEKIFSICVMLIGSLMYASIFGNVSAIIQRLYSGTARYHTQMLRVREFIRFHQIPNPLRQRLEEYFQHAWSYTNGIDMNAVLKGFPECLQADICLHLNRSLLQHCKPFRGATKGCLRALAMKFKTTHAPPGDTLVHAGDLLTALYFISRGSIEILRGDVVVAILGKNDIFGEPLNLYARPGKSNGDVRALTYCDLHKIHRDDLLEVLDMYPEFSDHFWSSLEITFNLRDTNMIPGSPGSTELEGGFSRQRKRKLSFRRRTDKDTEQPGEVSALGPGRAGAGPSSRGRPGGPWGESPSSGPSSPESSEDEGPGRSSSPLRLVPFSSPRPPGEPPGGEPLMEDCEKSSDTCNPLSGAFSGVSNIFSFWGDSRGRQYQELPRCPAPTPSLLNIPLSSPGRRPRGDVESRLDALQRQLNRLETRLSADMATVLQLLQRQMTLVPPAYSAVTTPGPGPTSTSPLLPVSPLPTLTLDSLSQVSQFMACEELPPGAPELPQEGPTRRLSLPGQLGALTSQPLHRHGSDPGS

For orientation: pIC50 means the IC50 on a negative log10 scale, so that one unit is a factor of ten. In the case of `CN1CCN(c2cc(C(=O)Nc3ccc4c(c3)-c3c(c(C(N)=O)nn3-c3cccc(F)c3)CC4)c(Cl)cn2)CC1`, the negative logarithm of the IC50 (pIC50) in the data set with PBMC is 7.85; in data set [2] it was 8.32. Also, the T1/2 in data set [1] turned out to be 2 h.

For `CN1CCN(c2cc(C(=O)Nc3ccc4c(c3)-c3c(c(C(N)=O)nn3-c3ccc(F)cc3)CC4)c(Cl)cn2)CC1`, the negative logarithm of the IC50 (pIC50) is 7.41 with PBMC and 8.80 in data set [2]. Also, the T1/2 in data set [1] was 3 h.

One may read the half-life as the time needed for the level to fall by half in the phase considered. Lower therefore signals rapid decline. Turning to `CN(C)CCCn1cc(CN2CCN(c3cc(C(=O)Nc4ccc5c(c4)-c4c(c(C(N)=O)nn4-c4ccc(F)cc4)CC5)c(Cl)cn3)CC2)cn1`, the pIC50 with PBMC is 7.92; in data set [2], 8.43. The T1/2 in data set [1] is 4 h; in data set [3] it was over 4 h. The compound also came in with a half-life in data set [4] (liver microsomes) of 0.183 h. Moreover, the “inhibition (INH)” value in data set [5] is listed as 42%.

`CN1CCN(c2cc(C(=O)Nc3ccc4c(c3)-c3c(c(C(N)=O)nn3-c3ccc(O)cc3)CC4)c(Cl)cn2)CC1`: the pIC50 with PBMC is 7.12; in data set [2], 8.46. Moreover, in data set [1], the T1/2 worked out at 1 h.

As to `COCCNc1cc(C(=O)Nc2ccc3c(c2)-c2c(c(C(N)=O)nn2-c2ccc(F)cc2)CC3)c(Cl)cn1`, the pIC50 in the data set with PBMC is 6.87; in data set [2], 9.22. The T1/2 in data set [1] was 0.1 h.

Regarding `CN(C)CCCNC(=O)Cn1cc(CN2CCN(c3cc(C(=O)Nc4ccc5c(c4)-c4c(c(C(N)=O)nn4-c4ccc(F)cc4)CC5)c(Cl)cn3)CC2)cn1`, the pIC50 was 7.59 with PBMC and 8.48 in data set [2]. The T1/2 in data set [1] amounted to 6 h. The same compound yielded a half-life in data set [4] (microsomes) of 0.6 h. In data set [5], the “inhibition (INH)” value is on record as 34%.

As to `Cc1nn(C)cc1CN1CCN(c2cc(C(=O)Nc3ccc4c(c3)-c3c(c(C(N)=O)nn3-c3ccc(F)cc3)CC4)c(Cl)cn2)CC1`, the pIC50 in the data set on PBMC is 6.93; in data set [2], 8.37. In addition, the T1/2 in data set [1] is 8 h.

Turning to `Cn1cc(CN2CCN(c3cc(C(=O)Nc4ccc5c(c4)-c4c(c(C(N)=O)nn4-c4cccc(F)c4)CC5)c(Cl)cn3)CC2)cn1`, the pIC50 with PBMC was 7.85. For the same compound, the T1/2 in data set [1] came to 3 h. Moreover, the half-life in data set [4] (microsomes) was determined as 0.233 h. Moreover, the “inhibition (INH)” value in data set [5] is given as 83%.

Turning to `NC(=O)c1nn(-c2ccc(F)cc2)c2c1CCc1ccc(NC(=O)c3cc(N4CCN(Cc5cn[nH]c5)CC4)ncc3Cl)cc1-2`, the pIC50 is 7.80 with PBMC and 8.72 in data set [2]. Moreover, in data set [1], the T1/2 amounted to 3 h. In addition, the half-life in data set [4] (microsomes) was determined as 0.133 h. Also, in data set [5], the “inhibition (INH)” value is 78%.

For `COCCN1CCN(c2cc(C(=O)Nc3ccc4c(c3)-c3c(c(C(N)=O)nn3-c3ccc(F)cc3)CC4)c(Cl)cn2)CC1`, the pIC50 with PBMC is 8.10; in data set [2], 8.72. For the same compound, the T1/2 in data set [1] amounted to 0.6 h.

As to `Cn1cc(CN2CCN(c3cc(C(=O)Nc4ccc5c(c4)-c4c(c(C(N)=O)nn4-c4ccc(F)cc4)CC5)c(Cl)cn3)CC2C(=O)O)cn1` (configuration not stated), the pIC50 with PBMC was 6.36; in data set [2], 8.41. Further, the T1/2 in data set [1] came out at 0.3 h.

Turning to `CN1CCN(c2cc(C(=O)Nc3ccc4c(c3)-c3c(c(C(N)=O)nn3-c3ccc(F)c(F)c3)CC4)c(Cl)cn2)CC1`, the figures for the pIC50 (with PBMC; in data set [2]) were 7.19 and 8.00, respectively.

As to `Cn1cc(CN2CCN(c3cc(C(=O)Nc4ccc5c(c4)-c4c(c(C(N)=O)nn4-c4ccc(F)cc4)CC5)c(Cl)cn3)CC2)cn1`, the negative logarithm of the IC50 (pIC50) with PBMC was 7.96; in data set [2], 8.52. Besides, the T1/2 in data set [1] worked out at 4 h. Further, in data set [4] (liver microsomes), the half-life was found to be 0.283 h. Moreover, the “inhibition (INH)” value in data set [5] came to 91%.

For the compound `C[C@H]1CN(c2cc(C(=O)Nc3ccc4c(c3)-c3c(c(C(N)=O)nn3-c3ccc(F)cc3)CC4)c(Cl)cn2)CCN1Cc1cnn(C)c1`, the values for the pIC50 (in the data set on PBMC; in data set [2]) were 8.05 and 8.46, respectively. Besides, in data set [1], the T1/2 turned out to be 6 h.

Turning to `COCCOC(=O)Cn1cc(CN2CCN(c3cc(C(=O)Nc4ccc5c(c4)-c4c(c(C(N)=O)nn4-c4ccc(F)cc4)CC5)c(Cl)cn3)CC2)cn1`, the figures for the pIC50 (with PBMC; in data set [2]) were 8.05 and 8.89, respectively. Moreover, the T1/2 was 4 h in data set [1] and over 4 h in data set [3]. In data set [5], the “inhibition (INH)” value was 66%.

For `Cn1cc(CN2CCN(c3cc(C(=O)Nc4ccc5c(c4)-c4c(c(C(N)=O)nn4-c4ccc(F)cc4)CC5)c(Cl)cn3)C(C(=O)O)C2)cn1` (configuration not stated), the figures for the negative-log IC50 (pIC50) (with PBMC; in data set [2]) were 6.28 and 9.30, respectively. Moreover, the T1/2 in data set [1] is 4.2 h.

As for `CN1CCN(c2cc(C(=O)Nc3ccc4c(c3)-c3c(c(C(N)=O)nn3-c3cccc(O)c3)CC4)c(Cl)cn2)CC1`, the pIC50 is 7.05 in the data set with PBMC and 8.92 in data set [2]. Moreover, the T1/2 in data set [1] worked out at 1 h.

Consider `NC(=O)c1nn(-c2ccc(F)cc2)c2c1CCc1ccc(NC(=O)c3cc(N4CCN(Cc5cnn(CC(=O)N(CCO)CCO)c5)CC4)ncc3Cl)cc1-2`, for which the pIC50 with PBMC was 6.32; in data set [2], 7.99. The figures for the T1/2 in data set [1] and in data set [3] were 4 h and over 4 h, respectively. In addition, the inhibition (INH) in data set [5] is -1%.

For the compound `COc1ccc(-n2nc(C(N)=O)c3c2-c2cc(NC(=O)c4cc(N5CCN(C)CC5)ncc4Cl)ccc2CC3)cc1`, the pIC50 in the data set with PBMC is 7.48; in data set [2], 8.21.

For the compound `CN1CCN(c2cc(C(=O)Nc3ccc4c(c3)-c3c(c(C(N)=O)nn3-c3ccc(O)c(Cl)c3)CC4)c(Cl)cn2)CC1`, the pIC50 with PBMC was 7.34; in data set [2], 8.55. Further, the T1/2 in data set [1] was 1 h.

As for `NC(=O)c1nn(-c2ccc(F)cc2)c2c1CCc1ccc(NC(=O)c3cc(N4CCN(Cc5cnn(CC(=O)O)c5)CC4)ncc3Cl)cc1-2`, the pIC50 is 6.66 with PBMC and 9.30 in data set [2]. In data set [4] (liver microsomes), this compound displayed a half-life of 2 h. Also, in data set [5], the “inhibition (INH)” value came out at 29%.

Turning to `COC(=O)Cn1cc(CN2CCN(c3cc(C(=O)Nc4ccc5c(c4)-c4c(c(C(N)=O)nn4-c4ccc(F)cc4)CC5)c(Cl)cn3)CC2)cn1`, the negative logarithm of the IC50 (pIC50) was 7.27 in the data set on PBMC and 8.96 in data set [2]. For the same compound, in data set [1], the T1/2 was 6 h. Moreover, the “inhibition (INH)” value in data set [5] was 24%.

For the compound `CC(C)NC(=O)Cn1cc(CN2CCN(c3cc(C(=O)Nc4ccc5c(c4)-c4c(c(C(N)=O)nn4-c4ccc(F)cc4)CC5)c(Cl)cn3)CC2)cn1`, the pIC50 was 7.44 in the data set with PBMC and 8.70 in data set [2]. For the same compound, the T1/2 in data set [1] was 5 h. Also, in data set [5], the “inhibition (INH)” value turned out to be 94%.

With `CN1CCN(c2cc(C(=O)Nc3ccc4c(c3)-c3c(c(C(N)=O)nn3-c3ccc(Cl)c(O)c3)CC4)c(Cl)cn2)CC1`, the T1/2 in data set [1] amounted to 1 h. Further, the pIC50 in data set [2] was 8.66.

`Cc1c(CN2CCN(c3cc(C(=O)Nc4ccc5c(c4)-c4c(c(C(N)=O)nn4-c4ccc(F)cc4)CC5)c(Cl)cn3)CC2)cnn1C`: the values for the pIC50 (with PBMC; in data set [2]) were 7.17 and 8.55, respectively. Also, the T1/2 in data set [1] was 8 h.

For `NC(=O)c1nn(-c2ccc(F)cc2)c2c1CCc1ccc(NC(=O)c3cc(N4CCC(O)CC4)ncc3Cl)cc1-2`, the figures for the pIC50 (in the data set on PBMC; in data set [2]) were 7.82 and 9.22, respectively. Besides, the T1/2 in data set [1] came out at 0.1 h.

Regarding `CCn1cc(CN2CCN(c3cc(C(=O)Nc4ccc5c(c4)-c4c(c(C(N)=O)nn4-c4ccc(F)cc4)CC5)c(Cl)cn3)CC2)cn1`, the pIC50 in the data set on PBMC is 6.99; in data set [2], 8.38. In addition, the T1/2 in data set [1] is over 8 h.

Turning to `Cc1ccc(-n2nc(C(N)=O)c3c2-c2cc(NC(=O)c4cc(N5CCN(C)CC5)ncc4Cl)ccc2CC3)cc1`, the pIC50 is 7.42 in the data set on PBMC and 7.85 in data set [2].

(Values after ChEMBL document CHEMBL1667819, “Aminopyridinecarboxamide-based inhaled IKK-2 inhibitors for asthma and COPD: Structure-activity relationship” (Bioorg Med Chem, 2011).)
